Laboratory results: ChEMBL document CHEMBL1149444, “Discovery of imidazo[1,2-b][1,2,4]triazines as GABA(A) alpha2/3 subtype selective agonists for the treatment of anxiety” (J Med Chem, 2006)

Assays:
[1] = biological target: T1, GABA-A receptor; alpha-2/beta-3/gamma-2 (Homo sapiens, UniProt P18507+P28472+P47869); assay: Displacement of [3H] Ro15-1788 from recombinant human GABAA alpha2 receptor plus beta-3-gamma-2 expressed in L(tk-) cells; assay type: cell-based
T1 sequence (P18507 whole entry): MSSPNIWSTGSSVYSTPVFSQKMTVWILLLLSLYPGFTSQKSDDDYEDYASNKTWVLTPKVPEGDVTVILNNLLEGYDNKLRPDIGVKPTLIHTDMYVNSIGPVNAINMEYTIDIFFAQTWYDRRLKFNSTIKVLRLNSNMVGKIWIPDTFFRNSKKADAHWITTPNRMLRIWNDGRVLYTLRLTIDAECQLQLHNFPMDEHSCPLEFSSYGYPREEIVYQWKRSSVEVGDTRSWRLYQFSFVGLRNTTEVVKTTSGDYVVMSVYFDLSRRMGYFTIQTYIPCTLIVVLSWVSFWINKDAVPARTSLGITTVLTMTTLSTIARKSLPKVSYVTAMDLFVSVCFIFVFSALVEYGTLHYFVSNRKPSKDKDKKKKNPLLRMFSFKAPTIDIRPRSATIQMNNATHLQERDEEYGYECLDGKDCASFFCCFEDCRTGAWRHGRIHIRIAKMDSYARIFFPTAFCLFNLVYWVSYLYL
T1 sequence (P28472 whole entry): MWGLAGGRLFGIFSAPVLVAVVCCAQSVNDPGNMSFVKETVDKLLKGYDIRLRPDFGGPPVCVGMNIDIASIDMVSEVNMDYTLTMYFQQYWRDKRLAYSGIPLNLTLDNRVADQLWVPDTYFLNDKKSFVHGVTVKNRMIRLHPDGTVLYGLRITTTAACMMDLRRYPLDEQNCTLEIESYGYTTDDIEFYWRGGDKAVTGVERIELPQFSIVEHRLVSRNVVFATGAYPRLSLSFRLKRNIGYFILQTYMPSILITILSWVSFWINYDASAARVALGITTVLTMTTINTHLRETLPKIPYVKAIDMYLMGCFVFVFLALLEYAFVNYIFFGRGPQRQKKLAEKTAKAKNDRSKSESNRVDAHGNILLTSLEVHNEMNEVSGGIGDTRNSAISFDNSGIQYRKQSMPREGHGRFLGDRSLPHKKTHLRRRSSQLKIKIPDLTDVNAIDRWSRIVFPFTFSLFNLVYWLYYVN
T1 sequence (P47869 whole entry): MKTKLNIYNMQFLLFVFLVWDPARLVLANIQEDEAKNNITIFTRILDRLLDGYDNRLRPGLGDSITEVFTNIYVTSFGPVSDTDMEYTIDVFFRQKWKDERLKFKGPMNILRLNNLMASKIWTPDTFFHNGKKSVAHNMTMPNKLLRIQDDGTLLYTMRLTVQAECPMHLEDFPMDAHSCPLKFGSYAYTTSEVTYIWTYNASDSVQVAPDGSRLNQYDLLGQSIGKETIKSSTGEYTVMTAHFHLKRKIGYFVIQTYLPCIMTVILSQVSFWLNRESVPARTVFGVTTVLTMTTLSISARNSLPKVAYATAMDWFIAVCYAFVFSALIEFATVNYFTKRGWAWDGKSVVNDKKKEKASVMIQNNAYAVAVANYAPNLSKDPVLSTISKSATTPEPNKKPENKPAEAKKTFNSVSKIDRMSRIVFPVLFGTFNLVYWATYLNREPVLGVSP

[2] = biological target: T2, GABA-A receptor; alpha-1/beta-3/gamma-2 (Homo sapiens) (UniProt P14867+P18507+P28472); assay: Efficacy against recombinant human GABAA alpha1 receptor plus beta3gamma2 expressed in L(tk-) cells by whole cell patch clamp method relative to chlordiazepoxide; assay type: functional, cell-based
Summary of the method: (§1)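 Whole-cell patch clamp on L(tk-) cells stably expressing the receptor (alpha plus beta3gamma2). GABA applied at an EC20-equivalent concentration. Modulation of the current measured with increasing test concentrations. Efficacy expressed relative to the maximal chlordiazepoxide response (set at 1.00) or as a percentage.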

[3] = biological target: T3, GABA-A receptor; alpha-1/beta-3/gamma-2 (Homo sapiens, UniProt P14867+P18507+P28472); assay: Displacement of [3H]Ro 15-1788 from recombinant human GABAA alpha-1 receptor plus beta3gamma2 expressed in L(tk-) cells; assay type: cell-based
T3 sequence (P14867 whole entry): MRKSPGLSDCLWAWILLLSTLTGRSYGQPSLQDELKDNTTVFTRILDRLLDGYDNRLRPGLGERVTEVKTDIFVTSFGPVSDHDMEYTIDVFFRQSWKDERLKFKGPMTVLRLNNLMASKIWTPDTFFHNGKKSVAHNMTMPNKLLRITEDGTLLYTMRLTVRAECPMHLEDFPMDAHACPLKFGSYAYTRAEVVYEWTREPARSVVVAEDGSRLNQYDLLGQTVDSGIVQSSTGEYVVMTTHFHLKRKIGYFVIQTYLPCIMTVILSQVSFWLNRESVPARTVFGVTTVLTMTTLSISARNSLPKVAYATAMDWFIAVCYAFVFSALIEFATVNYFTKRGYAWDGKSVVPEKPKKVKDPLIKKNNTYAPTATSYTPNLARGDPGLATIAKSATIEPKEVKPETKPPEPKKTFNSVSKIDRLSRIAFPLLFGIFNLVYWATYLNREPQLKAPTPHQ
T3 sequence (P18507 whole entry): T1 sequence (P18507 whole entry)
T3 sequence (P28472 whole entry): T1 sequence (P28472 whole entry)

[4] = biological target: T4, GABA-A receptor; alpha-3/beta-3/gamma-2 (Homo sapiens) (UniProt P18507+P28472+P34903); assay: Efficacy against recombinant human GABAA alpha3 receptor plus beta-3-gamma-2 expressed in L(tk-) cells by whole cell patch clamp method relative to chlordiazepoxide; assay type: functional, cell-based; summary of the method: as §1
[5] = biological target: T2, GABA-A receptor; alpha-1/beta-3/gamma-2 (Homo sapiens); assay: Efficacy against recombinant human GABAA alpha-1 receptor plus beta3gamma2 expressed in L(tk-) cells by whole cell patch clamp method; assay type: functional, cell-based; summary of the method: as §1
[6] = Half life in rat at 1 mg/kg, […] 1 mg/kg, po; assay type: ADME, organism-based; settings: in vivo
Summary of the method: (§2)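 Rat pharmacokinetics after dosing at 1 mg/kg iv and 1 mg/kg po. Plasma clearance in mL/min/kg, half-life in h and volume of distribution in L/kg.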

[7] = Volume of distribution in rat at 1 mg/kg, iv or 1 mg/kg, po; assay type: ADME, organism-based; settings: in vivo, read-out: Vdss; summary of the method: as §2
[8] = Plasma clearance in rat at 1 mg/kg, iv or 1 mg/kg, po; assay type: ADME, organism-based; summary of the method: as §2
[9] = biological target: T4, GABA-A receptor; alpha-3/beta-3/gamma-2 (Homo sapiens); assay: Efficacy against recombinant human GABAA alpha-3 receptor plus beta3gamma2 expressed in L(tk-) cells by modulation of chloride ion flux relative to chlordiazepoxide; assay type: functional, cell-based
Summary of the method: (§3)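 Same L(tk-) lines expressing beta3gamma2 with alpha1 or alpha3. 36Cl ion flux evoked by an EC20-equivalent concentration of GABA, measured in the presence of about 1000 x Ki of test compound. Efficacy expressed relative to the maximal chlordiazepoxide response (1.00). Mean of at least seven independent experiments.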

[10] = biological target: T2, GABA-A receptor; alpha-1/beta-3/gamma-2 (Homo sapiens); assay: Efficacy against recombinant human GABAA alpha1 receptor plus beta-3-gamma-2 expressed in L(tk-) cells by modulation of chloride ion flux relative to chlordiazepoxide; assay type: functional, cell-based; summary of the method: as §3
[11] = Oral bioavailability in rat at 1 mg/kg, iv or 1 mg/kg, po; assay type: ADME, organism-based; settings: in vivo
Summary of the method: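 Pharmacokinetics in rat, dog or rhesus after 1 mg/kg iv and 1 mg/kg po dosing. Plasma clearance (mL/min/kg), half-life (h), volume of distribution (L/kg) and oral bioavailability (%) were derived.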

SMILES | Ki [1] | Efficacy [2] | Ki [3] | Efficacy [4] | Efficacy [5] | half-life [6] | Vd [7] | clearance [8] | Efficacy [9] | Efficacy [10] | bioavailability [11]
CCO/N=C(\C)c1ccc2c(c1)ncn2-c1cccc(-c2cccnc2)c1 | 14 nM | 40% | 2 nM | 99% |  |  |  |  |  |  | 
Cc1ccn2c(-c3cccc(-c4ccccc4C#N)c3)cnc2c1 | 3.7 nM |  |  | 55% | -10% |  |  |  |  |  | 
CC(C)(O)c1cnn2c(-c3ccc(F)c(-c4ccc(F)cc4C#N)c3)cnc2n1 | 2.1 nM |  | 1.2 nM | 43% | -15% | 38 h | 3.4 L/kg | 1.1 mL/min/kg |  |  | 
Cc1cnn2c(-c3cccc(-c4ccccc4C#N)c3)cnc2c1 | 19 nM |  | 13 nM |  |  |  |  |  | 26% | -20% | 
CC(C)(O)c1cnn2c(-c3ccc(F)c(-c4c(F)cc(F)cc4C#N)c3)cnc2n1 | 1 nM | 0% | 0.15 nM | 37% |  | 69 h | 5.8 L/kg | 1 mL/min/kg |  |  | 64%
Cc1ccn2c(-c3cccc(-c4ccccc4C#N)c3)cnc2n1 | 0.4 nM | 7% | 0.4 nM | 69% |  |  |  |  |  |  | 
CC(C)(O)c1ccn2c(-c3ccc(F)c(-c4cccnc4)c3)cnc2n1 | 4 nM | 6% |  |  |  |  |  |  |  |  | 
Cc1cnn2c(-c3cccc(-c4ccccc4C#N)c3)cnc2n1 | 1.2 nM |  | 1.5 nM | 34% | -21% |  |  |  |  |  | 
CN1C(=O)CN=C(c2ccccc2)c2cc(Cl)ccc21 |  | 93% |  | 80% |  |  |  |  |  |  | 
N#Cc1cc(F)ccc1-c1cc(-c2cnc3nc(C(F)(F)F)ccn23)ccc1F | 0.73 nM | -3% |  | 25% |  |  |  |  |  |  | 
N#Cc1cc(F)ccc1-c1cc(-c2cnc3nc(C(F)(F)F)cnn23)ccc1F | 0.8 nM |  | 0.25 nM | -6% | -13% |  |  |  |  |  | 
